Legend:
[1] = Lipophilicity, log D of the compound at pH 7.4; assay type: physicochemical; conditions: buffer
CYP1A1 [2] = assay: Induction of CYP1A1 mRNA expression in Sprague-Dawley rat hepatic microsomes at 30 mg/kg, po QD for 4 days relative to control; assay type: ADME, organism-based, Liver; conditions: read-out: FC
Procedure, shortened: (§1)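 Male CD rats (226–325 g, n = 3) were dosed by oral gavage once daily for 4 days as a 1% w/v aqueous methylcellulose suspension (3–6 mg/mL, 5 mL/kg). At the end of the study, a left lateral liver lobe section was placed in RNALater and homogenised in TRIzol. RNA was purified, DNase-treated and converted to cDNA, and Cyp1a1 was read on low-density TaqMan arrays.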

[3] = Dissociation constant, pKa of the compound; assay type: physicochemical
CYP1A2 [4] = assay: Induction of CYP1A2 mRNA expression in Sprague-Dawley rat hepatic microsomes at 30 mg/kg, po QD for 4 days relative to control; assay type: ADME, organism-based, Liver; conditions: read-out: FC
[5] = Cmax in Sprague-Dawley rat at 30 mg/kg, po QD measured on day 1; assay type: ADME, organism-based; set-up: dose 30 mg/kg, route oral; conditions: in vivo
Procedure, shortened: (§2)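 Male CD rats (226−325 g), n = 3, given the compound once daily by oral gavage for 4 days. Vehicle was 1% (w/v) methylcellulose aq suspension at 3−6 mg/mL, dosed at 5 mL/kg (target 15−30 mg/kg). Tail vein blood was taken on days 1 and 4 up to 24 h postdose. Blood was diluted 1:1 with water, extracted by acetonitrile protein precipitation and analysed by LC−MS/MS against calibration standards in diluted blood.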

[6] = Cmax in Sprague-Dawley rat at 30 mg/kg, po QD measured on day 4; assay type: ADME, organism-based; set-up: dose 30 mg/kg, route oral; conditions: in vivo; procedure, shortened: as §2
[7] = AUC in Sprague-Dawley rat at 30 mg/kg, po QD measured on day 1; assay type: ADME, organism-based; conditions: in vivo; procedure, shortened: as §2
[8] = AUC in Sprague-Dawley rat at 30 mg/kg, po QD measured on day 4; assay type: ADME, organism-based; conditions: in vivo; procedure, shortened: as §2
Rattus norvegicus [9] = assay: Dose normalized AUC in Sprague-Dawley rat at 30 mg/kg, po QD measured on day 1; assay type: ADME, organism-based; conditions: in vivo; procedure, shortened: as §2
Rattus norvegicus [10] = assay: Dose normalized AUC in Sprague-Dawley rat at 30 mg/kg, po QD measured on day 4; assay type: ADME, organism-based; conditions: in vivo; procedure, shortened: as §2
CYP1A1 [11] = assay: Induction of CYP1A1 mRNA expression in Sprague-Dawley rat hepatic microsomes at 15 mg/kg, po QD for 4 days relative to control; assay type: ADME, organism-based, Liver; conditions: read-out: FC; procedure, shortened: as §1
CYP1A2 [12] = assay: Induction of CYP1A2 mRNA expression in Sprague-Dawley rat hepatic microsomes at 15 mg/kg, po QD for 4 days relative to control; assay type: ADME, organism-based, Liver; conditions: read-out: FC
[13] = Cmax in Sprague-Dawley rat at 15 mg/kg, po QD measured on day 1; assay type: ADME, organism-based; set-up: dose 15 mg/kg, route oral; conditions: in vivo; procedure, shortened: as §2
[14] = Cmax in Sprague-Dawley rat at 15 mg/kg, po QD measured on day 4; assay type: ADME, organism-based; set-up: dose 15 mg/kg, route oral; conditions: in vivo; procedure, shortened: as §2
[15] = AUC in Sprague-Dawley rat at 15 mg/kg, po QD measured on day 1; assay type: ADME, organism-based; conditions: in vivo; procedure, shortened: as §2
[16] = AUC in Sprague-Dawley rat at 15 mg/kg, po QD measured on day 4; assay type: ADME, organism-based; conditions: in vivo; procedure, shortened: as §2
Rattus norvegicus [17] = assay: Dose normalized AUC in Sprague-Dawley rat at 15 mg/kg, po QD measured on day 1; assay type: ADME, organism-based; conditions: in vivo; procedure, shortened: as §2
Rattus norvegicus [18] = assay: Dose normalized AUC in Sprague-Dawley rat at 15 mg/kg, po QD measured on day 4; assay type: ADME, organism-based; conditions: in vivo; procedure, shortened: as §2
CYP1A1 [19] = assay: Induction of CYP1A1 mRNA expression in Sprague-Dawley rat hepatic microsomes at 25 mg/kg, po QD for 4 days relative to control; assay type: ADME, organism-based, Liver; conditions: read-out: FC; procedure, shortened: as §1
CYP1A2 [20] = assay: Induction of CYP1A2 mRNA expression in Sprague-Dawley rat hepatic microsomes at 25 mg/kg, po QD for 4 days relative to control; assay type: ADME, organism-based, Liver; conditions: read-out: FC
[21] = Cmax in Sprague-Dawley rat at 25 mg/kg, po QD measured on day 1; assay type: ADME, organism-based; set-up: dose 25 mg/kg, route oral; conditions: in vivo; procedure, shortened: as §2
[22] = Cmax in Sprague-Dawley rat at 25 mg/kg, po QD measured on day 4; assay type: ADME, organism-based; set-up: dose 25 mg/kg, route oral; conditions: in vivo; procedure, shortened: as §2
[23] = AUC in Sprague-Dawley rat at 25 mg/kg, po QD measured on day 1; assay type: ADME, organism-based; conditions: in vivo; procedure, shortened: as §2
[24] = AUC in Sprague-Dawley rat at 25 mg/kg, po QD measured on day 4; assay type: ADME, organism-based; conditions: in vivo; procedure, shortened: as §2
Rattus norvegicus [25] = assay: Dose normalized AUC in Sprague-Dawley rat at 25 mg/kg, po QD measured on day 1; assay type: ADME, organism-based; conditions: in vivo; procedure, shortened: as §2
Rattus norvegicus [26] = assay: Dose normalized AUC in Sprague-Dawley rat at 25 mg/kg, po QD measured on day 4; assay type: ADME, organism-based; conditions: in vivo; procedure, shortened: as §2
[27] = Oral bioavailability in CD rat at 3 mg/kg; assay type: ADME, organism-based; conditions: in vivo
Procedure, shortened: (§3)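 Male CD rats cannulated in the femoral and jugular veins, n = 3, crossover design. Day 1: 1 h iv infusion at 1 mg/kg (0.2 mg/mL in ≤5% DMSO/≥95% 10% Kleptose in saline, 5 mL/kg/h). Day 2: oral gavage at 3 mg/kg (0.6 mg/mL in 1% methylcellulose, 5 mL/kg). Blood assayed by LC–MS/MS after acetonitrile precipitation.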

[28] = Half life in CD rat at 1 mg/kg, iv; assay type: ADME, organism-based; conditions: in vivo
Procedure, shortened: (§4)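 Male CD rats carried femoral vein (dosing) and jugular vein (sampling) cannulae and recovered at least 2 days. They received a 1 h iv infusion at 5 mL kg−1 h−1, target 1 mg/kg, at 0.2 mg/mL in DMSO/10% Kleptose in saline (≤5%:≥95%). pH was adjusted to 8.0 if needed and the solution filtered. Definitive studies used n = 3 in crossover; others used single animals.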

[29] = Volume of distribution at steady state in CD rat at 1 mg/kg, iv; assay type: ADME, organism-based; conditions: in vivo, read-out: Vdss; procedure, shortened: as §3
[30] = Blood clearance in CD rat at 1 mg/kg, iv; assay type: ADME, organism-based; procedure, shortened: as §4
CYP1A1 [31] = assay: Induction of CYP1A1 mRNA expression in Sprague-Dawley rat hepatic microsomes at 24 mg/kg, po QD for 4 days relative to control; assay type: ADME, organism-based, Liver; conditions: read-out: FC; procedure, shortened: as §1
CYP1A2 [32] = assay: Induction of CYP1A2 mRNA expression in Sprague-Dawley rat hepatic microsomes at 24 mg/kg, po QD for 4 days relative to control; assay type: ADME, organism-based, Liver; conditions: read-out: FC
[33] = Cmax in Sprague-Dawley rat at 24 mg/kg, po QD measured on day 1; assay type: ADME, organism-based; set-up: dose 24 mg/kg, route oral; conditions: in vivo; procedure, shortened: as §2
[34] = Cmax in Sprague-Dawley rat at 24 mg/kg, po QD measured on day 4; assay type: ADME, organism-based; set-up: dose 24 mg/kg, route oral; conditions: in vivo; procedure, shortened: as §2
[35] = AUC in Sprague-Dawley rat at 24 mg/kg, po QD measured on day 1; assay type: ADME, organism-based; conditions: in vivo; procedure, shortened: as §2
[36] = AUC in Sprague-Dawley rat at 24 mg/kg, po QD measured on day 4; assay type: ADME, organism-based; conditions: in vivo; procedure, shortened: as §2
Rattus norvegicus [37] = assay: Dose normalized AUC in Sprague-Dawley rat at 24 mg/kg, po QD measured on day 1; assay type: ADME, organism-based; conditions: in vivo; procedure, shortened: as §2
Rattus norvegicus [38] = assay: Dose normalized AUC in Sprague-Dawley rat at 24 mg/kg, po QD measured on day 4; assay type: ADME, organism-based; conditions: in vivo; procedure, shortened: as §2

Row | Structure (SMILES) | logD [1] | fold induction at 96 h (CYP1A1 [2]) | pKa [3] | fold induction at 96 h (CYP1A2 [4]) | Cmax [5] [µg/mL] | Cmax [6] [µg/mL] | AUC [7] [µg·h/mL] | AUC [8] [µg·h/mL] | AUC/dose (Rattus norvegicus [9]) [kg·min/L] | AUC/dose (Rattus norvegicus [10]) [kg·min/L] | fold induction at 96 h (CYP1A1 [11]) | fold induction at 96 h (CYP1A2 [12]) | Cmax [13] [µg/mL] | Cmax [14] [µg/mL] | AUC [15] [µg·h/mL] | AUC [16] [µg·h/mL] | AUC/dose (Rattus norvegicus [17]) [kg·min/L] | AUC/dose (Rattus norvegicus [18]) [kg·min/L] | further results
1 | Cc1c(-c2noc(-c3ccc(OC(C)C)c(C#N)c3)n2)ccc2c1CCN(C[C@H](O)CO)C2 | 2.7 | 64 | 7.7 | 10 | 0.77 | 0.5 | 4.44 | 3.6 | 9 | 9 |  |  |  |  |  |  |  |  | 
2 | Cc1c(-c2noc(-c3ccc(OC(C)C)c(C#N)c3)n2)ccc2c1CCN(C[C@H](O)CO)CC2 | 2.36 |  | 8.4 |  |  |  |  |  |  |  |  |  |  |  |  |  |  |  | fold induction at 96 h (CYP1A1 [19]): 215; fold induction at 96 h (CYP1A2 [20]): 2.2; Cmax [21]: 0.73 µg/mL; Cmax [22]: 0.87 µg/mL; AUC [23]: 13.2 µg·h/mL; AUC [24]: 15.6 µg·h/mL; AUC/dose (Rattus norvegicus [25]): 31 kg·min/L; AUC/dose (Rattus norvegicus [26]): 38 kg·min/L
3 | CC(C)Nc1ncc(-c2nc(-c3ccc4c(c3)CCN(C(CO)CO)CC4)no2)cc1C#N | 2.63 |  | 8.1 |  |  |  |  |  |  |  |  |  |  |  |  |  |  |  | bioavailability [27]: 67%; half-life [28]: 8.1 h; Vd [29]: 10.9 L/kg; clearance [30]: 1.32 L/h/kg; fold induction at 96 h (CYP1A1 [31]): 100; fold induction at 96 h (CYP1A2 [32]): 2; Cmax [33]: 1.01 µg/mL; Cmax [34]: 1.22 µg/mL; AUC [35]: 15.3 µg·h/mL; AUC [36]: 21.3 µg·h/mL; AUC/dose (Rattus norvegicus [37]): 38 kg·min/L; AUC/dose (Rattus norvegicus [38]): 55 kg·min/L

Now from value to molecule, other results behind:

Row | logD [1] | fold induction at 96 h (CYP1A1 [2]) | pKa [3] | fold induction at 96 h (CYP1A2 [4]) | Cmax [5] [µg/mL] | Cmax [6] [µg/mL] | AUC [7] [µg·h/mL] | AUC [8] [µg·h/mL] | AUC/dose (Rattus norvegicus [9]) [kg·min/L] | AUC/dose (Rattus norvegicus [10]) [kg·min/L] | fold induction at 96 h (CYP1A1 [11]) | fold induction at 96 h (CYP1A2 [12]) | Cmax [13] [µg/mL] | Cmax [14] [µg/mL] | AUC [15] [µg·h/mL] | AUC [16] [µg·h/mL] | AUC/dose (Rattus norvegicus [17]) [kg·min/L] | AUC/dose (Rattus norvegicus [18]) [kg·min/L] | Structure (SMILES) | further results
4 | 2.58 |  | 7.3 |  |  |  |  |  |  |  | 1.6 | 2 | 0.9 | 0.94 | 12.1 | 13.9 | 48 | 56 | CC(C)Oc1ccc(-c2nc(-c3cccc4c3CCN(C(CO)CO)C4)no2)cc1C#N | 
5 | 2.76 | 1.4 |  | 1.5 | 0.44 | 0.79 | 4.42 | 7.64 | 9 | 16 |  |  |  |  |  |  |  |  | Cc1c(-c2noc(-c3ccc(OC(C)C)c(C#N)c3)n2)ccc2c1CCN(C(CO)CO)C2 | 
6 | 2.64 |  | 8.2 |  |  |  |  |  |  |  | 275 | 1.9 | 0.55 | 0.67 | 9.1 | 11.5 | 36 | 46 | Cc1c(-c2noc(-c3ccc(OC(C)C)c(C#N)c3)n2)ccc2c1CCN(C(CO)CO)CC2 | 

Source: ChEMBL document CHEMBL3627702, “Navigating CYP1A Induction and Arylhydrocarbon Receptor Agonism in Drug Discovery. A Case History with S1P1 Agonists” (J Med Chem, 2015)
